Published values gathered from unrelated publications.
Compare with care: the assays were run in different laboratories.
Target: Cytoplasmic tyrosine-protein kinase BMX (BMX, Homo sapiens, UniProt P51813)
Sequence (P51813 1-675, as in one of the studies): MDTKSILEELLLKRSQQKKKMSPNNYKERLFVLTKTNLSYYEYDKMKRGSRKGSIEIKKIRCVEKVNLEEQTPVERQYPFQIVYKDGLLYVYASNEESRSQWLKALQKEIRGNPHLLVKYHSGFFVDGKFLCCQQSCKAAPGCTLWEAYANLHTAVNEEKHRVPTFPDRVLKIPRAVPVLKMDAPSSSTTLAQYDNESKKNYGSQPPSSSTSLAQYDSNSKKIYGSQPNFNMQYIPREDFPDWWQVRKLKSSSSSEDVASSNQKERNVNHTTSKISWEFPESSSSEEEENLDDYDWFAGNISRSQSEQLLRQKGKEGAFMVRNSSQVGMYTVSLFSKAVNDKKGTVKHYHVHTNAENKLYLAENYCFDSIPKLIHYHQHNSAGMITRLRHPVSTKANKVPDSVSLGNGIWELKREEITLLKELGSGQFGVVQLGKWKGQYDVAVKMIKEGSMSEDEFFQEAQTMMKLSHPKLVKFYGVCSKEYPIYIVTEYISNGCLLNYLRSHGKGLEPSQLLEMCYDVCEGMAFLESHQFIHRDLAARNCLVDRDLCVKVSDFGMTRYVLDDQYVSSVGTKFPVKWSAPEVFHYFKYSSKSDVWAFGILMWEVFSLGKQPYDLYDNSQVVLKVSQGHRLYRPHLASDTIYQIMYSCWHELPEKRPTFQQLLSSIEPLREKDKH

| Compound | read-out | technique | tested at | remaining binding [%] |
| --- | --- | --- | --- | --- |
| CC(=O)c1c(NS(C)(=O)=O)c2cc(-c3ccc(Cl)cc3)c(-c3ccc(Cl)cc3Cl)nc2n(C)c1=O | cell-free assay | competition with immobilised ligand | 1 µM | 100 |
| CN(C)c1nccc(-c2cnc3ncccn23)n1 | binding | – | 1 µM | 100 |
| CCOCCn1cc(C(=O)Nc2ccc(-n3nc(-c4cccnc4)cc3C(F)(F)F)cn2)ccc1=O | cell-free assay | competition with immobilised ligand | 1 µM | 84 |
| Cc1cnc(Nc2ccc(C(=O)N3CCC(N4CCCC4)CC3)cc2)nc1-c1cc2ccccc2s1 | binding | competition with immobilised ligand | 1 µM | 75 |
| N[C@@H]1CCN(c2nccc(-c3cnn4ncccc34)n2)C1 | binding | – | 1 µM | 97 |
| C[C@H](c1cccc(C#N)c1)n1cc(Cl)cc(C(N)=O)c1=N | cell-free assay | competition with immobilised ligand | 1 µM | 77 |
| CC1CCCN1c1nccc(-c2cnn3ncccc23)n1 (stereo not drawn) | binding | – | 1 µM | 94 |
| COc1ncc2cc3ccccc3nc2c1C#N | cell-free assay | competition with immobilised ligand | 5 µM | 99 |
| Cc1cnn2ncc(-c3ccnc(N(C)C)n3)c2c1 | binding | – | 1 µM | 96 |
| CCN1CCN(Cc2ccc(C(=O)Nc3ccc(C)c(Oc4ccc5c(c4)CC(=O)N5)c3)cc2C(F)(F)F)CC1 | binding | competition with immobilised ligand | 1 µM | 88 |
| c1cnn2ncc(-c3ccnc(N4CCC45COC5)n3)c2c1 | binding | – | 1 µM | 90 |
| O=C(Nc1c[nH]nc1C(=O)NC1CCNCC1)c1cc(F)cc(F)c1 | binding | competition with immobilised ligand | 1 µM | 100 |
| Nc1ncc2c(n1)-c1c([nH]c3ccc(C#CC4CC4)cc13)CCCC2 | binding | competition with immobilised ligand | 1 µM | 86 |
| C[C@@H]1CCN(c2nccc(-c3cnn4ncccc34)n2)C1 | binding | – | 1 µM | 100 |
| CN1CCN(c2cnc3c(C4CCN(C(=O)c5ccc(OC(F)(F)F)cc5N)CC4)ncnc3c2)CC1 | cell-free assay | competition with immobilised ligand | 1 µM | 100 |
| O=C(NCCCN1CCOCC1)c1ccc(Nc2nccc(-c3cc4ccccc4s3)n2)cc1 | binding | competition with immobilised ligand | 1 µM | 100 |
| COc1cnc(Nc2cccc(S(N)(=O)=O)c2)nc1N1CCN(c2ccccc2)C(=O)C1 | binding | competition with immobilised ligand | 1 µM | 100 |
| CO[C@@H](C)c1c(Nc2ccc([C@H](N(C)C(=O)C3CCS(=O)(=O)CC3)C(F)(F)F)cc2)cnc2cc(Cl)nn12 | cell-free assay | competition with immobilised ligand | 1 µM | 99 |
| O=C(c1ccc(Nc2ncc(Cl)c(-c3cc4ccccc4s3)n2)cc1)N1CCC(N2CCCC2)CC1 | binding | competition with immobilised ligand | 1 µM | 75 |
| Cc1cc(-n2nc(Cc3cc(F)cc(C(F)(F)F)c3)nc2C)ccc1C(N)=O | cell-free assay | competition with immobilised ligand | 1 µM | 100 |
| COc1cnc(Nc2cccc(S(N)(=O)=O)c2)nc1N1CCN(c2ccccc2)CC1 | binding | competition with immobilised ligand | 1 µM | 93 |
